# JMJD2C inh – human JMJD2C demethylase inhibition | Q9H3R0 | AID 2099 | GST-JMJD2C(1-420) H3K9me3 demethylation, DELFIA europium | hit rate 0.069% among 330,000 | inhibition, % at 2.35 µM;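 active = more than half of a compound's replicate wells show inhibition beyond 50%, single wells judged on their own value; inconclusive = some, but no more than half, of replicates pass 50% inhibition; inactive = no replicate passes 50% inhibition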;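 also: signal counts dimethyl H3K9 product captured on neutravidin plate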
# SR-BI DiI-HDL act – activators of SR-BI mediated HDL lipid uptake | CHO ldlA[mSR-BI] cells, DiI-HDL uptake fluorescence, 3 h; 100 = double the neutral-control signal | activation, % at 12.5 µM | hit rate 0.096% among 320,000 | AID 504775;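 active = mean replicate activation of at least 60% and every replicate at or above 60%; inconclusive = mean or all-replicate condition met, but not both; inactive = mean below 60% and not all replicates reaching 60%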
#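 System: LDL receptor-deficient CHO ldlA cells overexpressing murine SR-BI | Timing: 3 h uptake period with compound, 37 °C | Medium: HEPES-buffered (25 mM, pH 7.4) F12 plus 0.5% BSA | Dosing: Single-point compound dose | Signal: Bottom-read fluorescence, 550/595 nm | Read-out: Retained DiI signal reflecting DiI-HDL uptake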
# AHR act – activates the human aryl hydrocarbon receptor. hit rate 2.5% among 320,000. activation, % at 5 µM. P35869. AHR-responsive luciferase reporter cells, luminescence; in the data active = activation above about 47%
# GAA850 FXN act – increases GAA850 frataxin promoter reporter activity; HEK293 lucGAA850 FXN promoter luciferase reporter, 24 h; percent of 10 µM SAHA response; activation, % at 6 µM; hit rate 0.56% among 360,000; AID 540364;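 active = activation above the average of all compounds screened plus 3 SD, cutoff fixed separately per campaign, cut at about 7.5% in these data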
# SR-BI HDL uptake – inhibitors of mouse SR-BI mediated HDL lipid uptake; inhibition, % at 12.5 µM; AID 488896; hit rate 0.96% among 320,000; Q61009; ldlA[mSR-BI] CHO cells, DiI-HDL uptake fluorescence, 3 h;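 active = mean replicate inhibition of at least 70% and a set share of replicates each scoring 70 or more; inconclusive = meets just one of the two criteria; inactive = fails both criteria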
# Hits are given with their value; n = inactive; u = inconclusive; x = no result given. Sampled rows, rich in hits. Any-hit rate of the full collection: about 3.7%.
SMILES,JMJD2C inh,SR-BI DiI-HDL act,AHR act,GAA850 FXN act,SR-BI HDL uptake
CCC(=O)Nc1ccc(NC(=O)c2oc3ccccc3c2C)cc1,n,n,n,n,n
CCc1ccc(NC(=O)CCn2c(=O)c3cccn3c3ccccc32)cc1,n,n,49.6,n,n
COc1ccc(/C=N/Nc2nncc3ccccc23)c(OC)c1,n,n,n,n,76
N#C/C(=N\Nc1ccc([N+](=O)[O-])cc1)C(=N)N1CCOCC1,n,n,n,n,n
O=C(c1cnn2c(C(F)(F)F)cc(-c3ccco3)nc12)N1CCCCCC1,n,n,n,n,n
CNC(=O)c1c(NC(=O)c2ccco2)sc2c1CCC2,n,n,n,n,n
Clc1ccc(C2=Nn3c(nnc3-c3cc(-c4ccccc4)n[nH]3)SC2)cc1,n,n,n,n,n
COc1ccc(C(C)(C)C)cc1NC(=O)CCCN1C(=O)CN(C)C1=O,x,n,x,n,n
c1cncc(-c2nc3cc4ccccc4cc3[nH]2)c1,n,n,55.5,n,n
CSc1cccc(NC(=O)CC(C)n2ccnc2)c1 (configuration not stated),n,n,58.2,n,n
O=C1c2ccccc2C(=O)N1CCCOc1ccccc1,n,n,66,n,n
O=[N+]([O-])c1cc(C=Nc2ccc3ccccc3c2)ccc1Br,n,n,68.4,n,n
O=S(=O)(c1cccc2nsnc12)N1CCNCC1,n,x,n,n,x
CN(C)c1ccc(C(CNS(=O)(=O)c2ccc(F)c(F)c2)c2c[nH]c3ccccc23)cc1 (configuration not stated),n,n,67.7,n,n
Cc1ccc(C#N)c(SCc2cc3c(cc2Cl)OCO3)n1,n,n,50.9,n,n
COc1cc(CNc2ccc3[nH]c(=O)[nH]c3c2)ccc1OCc1cccc(C)c1,n,n,n,n,n
CCOc1[nH]n(-c2ccc(Cl)cc2)c(=O)c1C=Nc1ccc(Cl)cc1,n,n,n,n,74.5
C=CCn1c(=N)n(CC(O)COc2ccccc2OC)c2ccccc21 (configuration not stated),n,n,62,n,n
CC(C)(C)CC(=O)Nc1cccc(-c2cn3cccnc3n2)c1,n,n,48,n,n
CCOCc1nnc(NC(=O)c2ccc3c(c2)OCO3)s1,n,n,122,n,n
CSc1ccccc1NC(=O)C1CCCN(S(C)(=O)=O)C1 (configuration not stated),n,n,n,n,n
COc1ccc(Nc2nc(-c3cccc([N+](=O)[O-])c3)nc3ccccc23)cc1,n,n,n,n,87.6
Cc1cccc(OCc2nnc(SCC(=O)c3c(N)n(C4CC4)c(=O)[nH]c3=O)o2)c1,x,n,x,n,n
Nc1ncc(Br)cc1N=Cc1ccccc1,n,n,n,9.9,n
Cn1c(CNc2ccc(F)cc2)nc2ccccc21,n,n,x,n,n
SMILES,JMJD2C inh,SR-BI DiI-HDL act,AHR act,GAA850 FXN act,SR-BI HDL uptake
CC(=O)Nc1cccc(NC(=O)Cc2nc(-c3ccccc3)sc2-c2ccc(C)cc2)c1,n,n,n,n,n
O=C(COc1cc(F)ccc1[N+](=O)[O-])Nc1cc(S(=O)(=O)N2CCCC2)ccc1Cl,x,n,x,n,75
COc1ccc(S(=O)(=O)NC2CCCC2)c(Cl)c1Cl,n,n,n,n,n
O=[N+]([O-])c1cccc(/C=C/C=N/Nc2nc(N3CCCCC3)nc(N3CCCCC3)n2)c1,n,n,n,n,n
Cc1cc(C)c2nc3sc(C(=O)N4CCOCC4)c(N)c3cc2c1,n,x,72,n,x
Cc1ccc(NC(=O)CCNC(=O)Cn2cnc3ccccc3c2=O)cc1F,n,n,n,n,n
CCCCOc1ccc(-c2nc(/C=N/c3nccs3)c(O)o2)cc1,n,n,n,n,n
CCOc1[nH]n(-c2ccc(Cl)cc2)c(=O)c1C=NCc1cccnc1,n,n,55.9,n,n
CC(C)(C)c1nnc(NC(=S)Nc2ccccc2)s1,n,n,n,n,n
COc1ccc(C(=O)N2CCCc3ccccc32)cc1OC,n,n,x,n,83.2
Cn1c(-c2sc(=S)n(-c3ccccc3)c2N)nc2ccccc21,n,n,n,n,n
CCn1c(SCC(=O)N/N=C/C=C\c2ccccc2[N+](=O)[O-])nc2ccccc21,n,n,n,n,n
COc1ccc(-n2nc(C(=O)NCC(=O)NCc3ccc(F)cc3)c3ccccc3c2=O)cc1OC,n,n,n,n,n
CCCCCCCc1c(O)nc(SCCN(C)C)[nH]c1=O,n,271.7,n,n,n
O=C(Nc1ccc(F)cc1)c1cccc(C(=O)Nc2ccc(F)cc2)c1,n,n,51.4,n,n
FC(F)(F)C(F)(F)c1nnc2ccc(-n3ccnc3)nn12,n,n,n,n,n
CCCn1c2ccccc2c2cc(C(=O)O)ccc21,n,n,n,n,n
CCc1cc(C(=O)N2CCCC(N3CCN(c4cccc(C(F)(F)F)c4)CC3)C2)n(C)n1 (configuration not stated),n,n,n,n,n
CCN(CC)C(=O)COc1ccc(-c2nnc(N3CCCCC3)c3ccccc23)cc1,n,n,n,n,n
c1coc(-c2ccnc(-n3cccc3)n2)c1,n,n,n,n,n
COc1ccc(S(=O)(=O)N2CCOCC2)cc1NC(=O)CSc1nnc2n1CCCCC2,n,n,n,n,n
CC(C)(C)C(=O)NC(=S)Nc1sc2c(c1C#N)CCCCC2,n,n,59.3,n,n
CC(C)(C)n1nnnc1C(c1ccc(C(F)(F)F)cc1)N(Cc1ccccc1)Cc1ccco1 (configuration not stated),n,n,n,n,n
COc1ccccc1C(=O)NC(CCSC)C(=O)NNC(=O)c1ccccc1O (configuration not stated),n,n,n,n,75.7
Cc1ccc(OCC(=O)Nc2ccc(C)c(S(=O)(=O)N3CCCCC3)c2)c([N+](=O)[O-])n1,n,n,n,n,n
SMILES,JMJD2C inh,SR-BI DiI-HDL act,AHR act,GAA850 FXN act,SR-BI HDL uptake
Cc1[nH]c2ccccc2c1N=Nc1ccc(F)cc1,n,n,67,n,83
Cc1cc(NC(=O)CCC(=O)N(c2ccc(F)cc2)C(C(=O)NC2CCCC2)c2cccnc2)no1 (configuration not stated),n,n,n,n,n
COc1ccc(-c2cc(C(=O)N/N=C/c3cc(OC)c(OC)cc3OC)c3ccccc3n2)cc1,n,x,n,n,x
COc1ccc(Nc2nc(-c3ccccc3)nc3ccccc23)cc1,n,n,n,n,n
C=CCNc1nnc(Cl)c2ccccc12,n,n,n,n,n
Cc1ccc(N=Nc2c(N)nn3c(N)c(C#N)c(C)nc23)cc1,n,n,75,n,n
O=C(Nc1ccc2c(c1)OCO2)c1ccc[n+]([O-])c1,n,n,48,n,n
Cc1cc(/C=N/NC(=O)c2ccsc2)c(C)n1-c1cnccn1,n,n,77,n,n
O=C(O)CCNc1cc(N2CCN(C(=O)c3ccco3)CC2)c2noc3c2c1C(=O)c1ccccc1-3,n,n,57,n,n
Cc1ccc(-c2csc3nc(C)n(N)c(=O)c23)o1,n,n,55.0,n,n
